Where “and” joins values, the source holds several entries; their conditions need not be identical. Identical values can stand only once.
Assay: Hydrolysis rate constant at pH 9.6
Type: ADME
Settings: buffer
Procedure, shortened: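 Alkaline hydrolysis was followed by UV spectrophotometry on aqueous cephalosporin solutions at 6 × 10^-4 M and 35.0 ± 0.1 °C, with pH held at 9.60 ± 0.02 by borate buffer.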

Row | Structure (SMILES) | k [h⁻¹]
1 | CC1=C(C(=O)O)N2C(=O)C(NC(=O)C(N)C3=CCC=CC3)C2SC1 (configuration not stated) | 0.056
2 | CC1=C(C(=O)O)N2C(=O)C(NC(=O)Cc3ccccc3)C2SC1 (configuration not stated) | 0.017
3 | CC(=O)OCC1=C(C(=O)O)N2C(=O)[C@@H](N)[C@H]2SC1 | 0.037
4 | CC1=C(C(=O)O)N2C(=O)C(NC(=O)Cc3noc(C)n3)C2SC1 (configuration not stated) | 0.021
5 | NC(=O)c1ccc[n+](CC2=C(C(=O)[O-])N3C(=O)C(NC(=O)Cc4cccs4)C3SC2)c1 (configuration not stated) | 0.57
6 | O=C(Cc1cccs1)NC1C(=O)N2C(C(=O)[O-])=C(C[n+]3ccccc3)CSC12 (configuration not stated) | 0.53
7 | Cc1nc(CC(=O)NC2C(=O)N3C(C(=O)O)=C(CSc4nnc(C)o4)CSC23)no1 (configuration not stated) | 0.105

The next lines start with the values.

Row | k [h⁻¹] | Structure (SMILES)
8 | 0.21 | Cn1nnnc1SCC1=C(C(=O)O)N2C(=O)C(NC(=O)C(Br)c3cccs3)C2SC1 (configuration not stated)
9 | 0.026 | Cc1nc(CC(=O)NC2C(=O)N3C(C(=O)O)=C(CSc4c[nH]nn4)CSC23)no1 (configuration not stated)
10 | 0.126 | Cn1nnnc1SCC1=C(C(=O)O)N2C(=O)C(NC(=O)Cc3cccs3)C2SC1 (configuration not stated)
11 | > 3 | CC(=O)OCC1=C(C(=O)O)N2C(=O)C(NC(=O)NCc3cccs3)C2SC1 (configuration not stated)
12 | 0.12 | Cc1nnc(SCC2=C(C(=O)O)N3C(=O)C(NC(=O)Cc4cccs4)C3SC2)s1 (configuration not stated)
13 | 0.095 | O=C(Cc1cccs1)NC1C(=O)N2C(C(=O)O)=C(CSc3nc4ccccc4s3)CSC12 (configuration not stated)
14 | 0.107 | Cc1nnc(SCC2=C(C(=O)O)N3C(=O)[C@@H](NC(=O)Cn4cnnn4)[C@H]3SC2)s1 [CEFAZOLIN]
15 | 0.104 | Cc1nc(CC(=O)NC2C(=O)N3C(C(=O)O)=C(CSc4nnc(C)s4)CSC23)no1 (configuration not stated)
16 | 0.067 | CCN(CC)C(=S)SCC1=C(C(=O)O)N2C(=O)C(NC(=O)Cc3cccs3)C2SC1 (configuration not stated)
17 | 0.112 | CC(C(=O)NC1C(=O)N2C(C(=O)O)=C(CSc3nnnn3C)CSC12)c1cccs1 (configuration not stated)
18 | 0.028 | O=C(Cc1cccs1)NC1C(=O)N2C(C(=O)O)=C(CSc3c[nH]nn3)CSC12 (configuration not stated)
19 | 0.019 | O=C(Cc1cccs1)NC1C(=O)N2C(C(=O)O)=C(CSC3=CCC=CC3)CSC12 (configuration not stated)
20 | 0.058 | CC1=C(C(=O)O)N2C(=O)[C@@H](NC(=O)[C@H](N)c3ccccc3)[C@H]2SC1 [CEPHALEXIN ANHYDROUS]
21 | 0.122 | Cn1nnnc1SCC1=C(C(=O)O)N2C(=O)C(NC(=O)C(C(=O)[O-])c3cccs3)C2SC1.[Na+] (configuration not stated)
22 | 0.147 | CC(=O)OCC1=C(C(=O)O)N2C(=O)C(NC(=O)Cc3cccs3)C2SC1 (configuration not stated)
23 | 0.157 | CC(=O)OCC1=C(C(=O)O)N2C(=O)C(NC(=O)CSc3ccncc3)C2SC1 (configuration not stated)

Assay: Hydrolysis rate constant at pH 10
Type: ADME
Settings: buffer

Row | Structure (SMILES) | k
24 | O=C(COc1ccccc1)NC1C(=O)N2C(C(=O)O)=C(CO)CSC12 (configuration not stated) | 0.084 h⁻¹
25 | CC1=C(C(=O)O)N2C(=O)C(NC(=O)C(N)C3=CCC=CC3)C2SC1 (configuration not stated) | 0.067 h⁻¹
26 | CC1=C(C(=O)O)N2C(=O)C(NC(=O)Cc3ccccc3)C2SC1 (configuration not stated) | 0.033 h⁻¹
27 | CC(=O)OCC1=C(C(=O)O)N2C(=O)C(NC(=O)Cc3ccccc3)C2SC1 (configuration not stated) | 0.36 h⁻¹
28 | O=C(COc1ccccc1)NC1C(=O)N2C(C(=O)[O-])=C(C[n+]3ccccc3)CSC12 (configuration not stated) | 0.857 h⁻¹
29 | O=C(Cc1cccs1)NC1C(=O)N2C(C(=O)[O-])=C(C[n+]3ccccc3)CSC12 (configuration not stated) | 0.675 h⁻¹ and 1.08 h⁻¹
30 | CC1=C(C(=O)O)N2C(=O)C(NC(=O)COc3ccccc3)C2SC1 (configuration not stated) | 0.049 h⁻¹
31 | CC1=C(C(=O)O)N2C(=O)C(N)C2SC1 (configuration not stated) | 0.0097 h⁻¹
32 | CC(=O)OCC1=C(C(=O)O)N2C(=O)C(NC(=O)COc3ccccc3)C2SC1 (configuration not stated) | 0.378 h⁻¹

Results, then the compound that gave them:

Row | k | Structure (SMILES)
33 | 0.217 h⁻¹ | Cc1nnc(SCC2=C(C(=O)O)N3C(=O)[C@@H](NC(=O)Cn4cnnn4)[C@H]3SC2)s1 [CEFAZOLIN]
34 | 0.079 h⁻¹ | CSCC1=C(C(=O)O)N2C(=O)C(NC(=O)Cc3cccs3)C2SC1 (configuration not stated)
35 | 0.038 h⁻¹ | CC1=C(C(=O)O)N2C(=O)C(NC(=O)Cc3cccs3)C2SC1 (configuration not stated)
36 | 0.145 h⁻¹ | CC1=C(C(=O)O)N2C(=O)[C@@H](NC(=O)[C@H](N)c3ccccc3)[C@H]2SC1 [CEPHALEXIN ANHYDROUS]
37 | 0.349 h⁻¹ and 0.3 h⁻¹ | CC(=O)OCC1=C(C(=O)O)N2C(=O)C(NC(=O)Cc3cccs3)C2SC1 (configuration not stated)
